Assay outcomes deposited in PubChem BioAssay by several laboratories.
An excerpt weighted towards active compounds, which were near 12% of everything screened.
Wee1 stabilizer: inhibitors of human Wee1 degradation; 220,000 compounds, 1.2% hits; reporter increase, % at 5 µM; AID 1321; HeLa Luc-Wee1K328M stability, luciferase luminescence; 100% = proteasome inhibitor MG132 effect; P30291;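 active = activation above the mean of all tested compounds plus 3 SD, set per screening run, cut at about 8.8% in these data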;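 note: cells exposed to compound for 20 h before luminescence read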
Target sequence (P30291 whole entry K328M): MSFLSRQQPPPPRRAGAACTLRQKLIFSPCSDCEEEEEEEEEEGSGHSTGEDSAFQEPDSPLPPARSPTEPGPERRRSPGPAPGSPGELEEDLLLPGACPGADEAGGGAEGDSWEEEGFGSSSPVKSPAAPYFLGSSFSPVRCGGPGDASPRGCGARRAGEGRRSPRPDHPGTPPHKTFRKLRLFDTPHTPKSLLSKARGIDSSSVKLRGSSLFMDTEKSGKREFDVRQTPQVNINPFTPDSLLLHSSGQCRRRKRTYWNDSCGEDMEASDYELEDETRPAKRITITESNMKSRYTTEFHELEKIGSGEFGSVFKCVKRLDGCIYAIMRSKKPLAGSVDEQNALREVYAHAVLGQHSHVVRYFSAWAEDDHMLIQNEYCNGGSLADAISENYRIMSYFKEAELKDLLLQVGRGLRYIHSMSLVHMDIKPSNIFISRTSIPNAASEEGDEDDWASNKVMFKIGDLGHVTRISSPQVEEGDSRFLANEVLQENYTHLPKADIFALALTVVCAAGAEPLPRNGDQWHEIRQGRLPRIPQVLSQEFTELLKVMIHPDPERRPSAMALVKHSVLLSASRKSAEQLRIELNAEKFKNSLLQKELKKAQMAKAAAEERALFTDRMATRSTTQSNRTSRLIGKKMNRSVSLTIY
Rad51 HR inh: Rad51 (human) homologous recombination inhibition. hRad51 DNA strand exchange, fluorescence dequenching. inhibition, % at 10 µM. AID 1385. 200,000 compounds, 0.085% hits. Q06609;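 active = inhibition above 40% at the single screening dose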
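Test system – preformed human Rad51 ssDNA filaments · Reagent – Donor/quencher-labelled 47-bp dsDNA substrate · Incubation – 37 °C 15-min filament assembly, 30-min compound preincubation, 15-min exchange · Signal – FRET fluorescence dequenching, excitation 485 nm, emission 520 nm · Read-out – percent inhibition from fluorescence, normalised to plate control and blank means · Benchmarks – plate control and blank wells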
PKD1 kinase inh: PKD1 (human) kinase inhibition. Q15139. AID 797. inhibition, % (test concentration not listed). 200,000 compounds, 0.056% hits. PKD1 kinase fluorescence polarization assay
Lmaj promast: inhibitors of Leishmania major promastigote growth; Leishmania major promastigotes, resazurin fluorescence viability; inhibition, % at 10 µM; 200,000 compounds, 9% hits; AID 1063;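 note: promastigotes grown with compound for 44 hours at 28 °C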
CHOP inhibitor: inhibitors of CHOP induction in ER stress response; CHO-K1 CHOP-promoter luciferase, tunicamycin-induced, 15-18 h; inhibition, % at 10 µM; 220,000 compounds, 3.8% hits;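 active = compounds that reduced the stress-induced luciferase reporter signal by more than about 70% of percent inhibition, limit read from the data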
Arbovirus anti: blocks arbovirus infection; arbovirus infection cell-based antiviral screen; 200,000 compounds, 0.37% hits; inhibition, % at 10 µM; in the data active = inhibition above about 30%
Of the large screens only hits and unclear results are named; the others gave an inactive call. Cut-off read from the data, not from the text of the source, unless noted: active = inhibition above about 50%; inactive = the rest.

Cc1cccc(C)c1OCCNC(=O)OCc1ccccc1	none
Cc1ccn2cc(CNS(=O)(=O)c3ccc(Cl)s3)nc2c1	none
COc1c(F)c(F)c(C(=O)Nc2ccc(NC(=O)Cc3ccccc3)cc2)c(F)c1F	none
COc1cc(/C=C(/C#N)c2nc3ccccc3[nH]2)ccc1OCC(=O)Nc1ccccc1C	none
O=C(CS(=O)(=O)c1ccccc1)Nc1ccc(N2CCOCC2)cc1	none
COc1ccccc1N(C)S(=O)(=O)c1ccc(C(=O)OC(C)C(=O)NCc2ccc3c(c2)OCO3)cc1 (stereo unspecified)	Lmaj promast 98
CCO[C@H]1OC(C(=O)Nc2ccccc2)=C[C@@H](C)[C@@H]1CCCO	none
O=C(Cc1cccs1)N1CCN=C1SCc1cccc(F)c1	none (no result: PKD1 kinase inh, Lmaj promast, Arbovirus anti)
COc1ccc(OC)c(/C=C/C(=O)N(C)CC(=O)Nc2cc(C)ccc2C)c1	Lmaj promast 87
Brc1ccc(Oc2ncc(CN3CCN(c4ccccc4)CC3)s2)cc1	none
Cc1sc2cc3c(c(C(=O)c4ccccc4)[n+]2c1C)-c1cccc2cccc-3c12	Lmaj promast 100.5 (no result: Rad51 HR inh)
COC(=O)c1ccc(S(=O)(=O)N2Cc3ccccc3C2)cc1	none
CCOc1ccc(/C=C/[N+](=O)[O-])c2ccccc12	Lmaj promast 100
COc1ccc(Cl)cc1N(CC(=O)NC(C)(C)C)S(=O)(=O)c1ccc(C)c([N+](=O)[O-])c1	Lmaj promast 96 (no result: Rad51 HR inh)
CCCCN1C(=O)/C(=C2\SC(N3CCCCC3)=NC2=O)c2ccccc21	Lmaj promast 51
Cc1ccc(CSc2nnc(CNc3ccc(F)cc3)o2)cc1	Wee1 stabilizer 9.6
O=C(NC(=S)Nc1ccccc1N1CCOCC1)c1ccc(-c2ccccc2F)o1	none (no result: PKD1 kinase inh, Lmaj promast, Arbovirus anti)
COc1cc(CC(=O)Nc2ccc3c(c2)CCC3)cc(OC)c1OC	Lmaj promast 89
COc1ccc(-c2nc(C)ncc2N=Nc2ccccc2)cc1	none
O=C(Nc1ccccc1Br)C1CC(=O)N(c2ccc3c4c(cccc24)CC3)C1 (stereo unspecified)	Lmaj promast 62
Cc1ccc(C(c2nnnn2Cc2cccs2)N2CCN(Cc3ccc4c(c3)OCO4)CC2)cc1 (stereo unspecified)	Lmaj promast 78.0
CCC(=O)Nc1cccc(-c2cc3ccccc3oc2=O)c1	none
C=CCNc1oc(-c2cccs2)nc1S(=O)(=O)c1ccccc1	Lmaj promast 96
O=C(CN1CCN(S(=O)(=O)c2ccc(Br)cc2)CC1)Nc1ccccc1F	none
COc1ccc(C2=Nc3ccc(C)cc3C(c3ccccc3)N2CC(=O)NN)cc1 (stereo unspecified)	none
O=c1c2c([nH]c3ccccc13)CCCC2	Lmaj promast 54.9
Cc1onc(-c2ccccc2)c1C(=O)N/N=C/c1cc2c(cc1Cl)OCO2	Lmaj promast 100
CC(C)Oc1ccc(Nc2ncnc3ccccc23)cc1	Lmaj promast 56
Cc1ccc(S(=O)(=O)N(C)C)cc1NS(=O)(=O)c1ccc(Cl)s1	Lmaj promast 69
Cc1cc(OCC(=O)OCC(=O)Nc2cc(C(F)(F)F)ccc2N2CCOCC2)ccc1Cl	none
CCSC1=NCCN1C(=O)c1ccc(S(=O)(=O)N(C)C)cc1	Rad51 HR inh 41
Cc1ccc(S(=O)(=O)N/N=C/c2ccc(C(=O)O)cc2)cc1	none
Cc1ccc(NCc2ccccc2O)cc1C	Wee1 stabilizer 10.0
Cc1nc(-c2cn[nH]c2-c2ccc(O)cc2O)cs1	Wee1 stabilizer 9.0
CCCCn1c(CN(Cc2ccccc2)Cc2ccccc2)nc2c1c(=O)n(C)c(=O)n2C	none (no result: CHOP inhibitor, Arbovirus anti)
Cn1c2c(c(=O)n(C)c1=O)CN(CC1CCCO1)CN2 (stereo unspecified)	CHOP inhibitor 73
CCc1ccc2[nH]c(=O)c(CN(CCCN3CCOCC3)C(=O)Nc3cccc(Cl)c3)cc2c1	Lmaj promast 83.5
O=C(N[C@@H](Cc1ccccc1)c1nc2ccccc2[nH]1)c1cc([N+](=O)[O-])ccc1Cl	Lmaj promast 89
O=C(Cc1ccccc1)Nc1cc([N+](=O)[O-])ccc1N1CCOCC1	none
CNc1ccc([N+](=O)[O-])cc1-c1nc2ccccc2[nH]c1=O	none (no result: PKD1 kinase inh, Lmaj promast, Arbovirus anti)
CC(C)OC(=O)c1ccc(NC(=O)C2C3CC4OC(=O)C2C4C3)cc1 (stereo unspecified)	Wee1 stabilizer 9.8
Cc1ccccc1C(=O)Oc1cccc(Nc2ncnc3ccccc23)c1	Lmaj promast 57 (no result: CHOP inhibitor, Arbovirus anti)
O=[N+]([O-])c1cc(S(=O)(=O)Nc2ccccc2)ccc1NCc1ccccc1	CHOP inhibitor 92
CC1(C)C2CCC(C2)C1(C)NC(=O)CNCC1CCCCC1 (stereo unspecified)	none
O=C(Nc1ccc(-c2nc3ccccc3s2)c(O)c1)C1=COCCO1	CHOP inhibitor 72
O=C(COC(=O)CNS(=O)(=O)c1ccc(F)c(F)c1F)Nc1ccc(OC(F)F)cc1	Lmaj promast 82
C(#Cc1ccccc1)CN1CCCCC1	none
O=C(COC(=O)c1ccc(O)cc1)Nc1ccccc1[N+](=O)[O-]	none (no result: Rad51 HR inh)
O=C(/C=C\c1ccccc1)Oc1cccc2cccnc12	Lmaj promast 98
C/C(=N\O)C(C)(C)Nc1ccccc1F	none (no result: PKD1 kinase inh, Lmaj promast, Arbovirus anti)
COc1cc(C)c(S(=O)(=O)N2CCN=C2c2ccccc2)cc1C	Lmaj promast 93.5
COc1ccc(S(=O)(=O)N2CCCC(C(=O)NCCC(C)C)C2)cc1 (stereo unspecified)	none
CCN1CCN(c2cc(C)c3cc(NC(=S)N4CCN(c5ccccc5)CC4)ccc3n2)CC1	Lmaj promast 100
COc1ccc(Cl)c2c1[nH]c1nc(SCc3ccccn3)nnc12	Lmaj promast 52.4
OCCC1CN(Cc2cccc(-c3ccco3)c2)CCN1Cc1ccsc1 (stereo unspecified)	Lmaj promast 85
CC1CC(C)(C)NC(=S)N1CCC(=O)N1CCc2ccccc21 (stereo unspecified)	none
CCOC(=O)C(C)Oc1ccccc1C1NC(=O)NC(C)=C1C(=O)Nc1ccc(C)c(C)c1 (stereo unspecified)	Lmaj promast 75.8
COc1ccc(C(c2c[nH]c3ccccc23)c2c[nH]c3ccccc23)cc1O	CHOP inhibitor 75.1
O=C(Cc1ccccc1)c1c[nH]c(C(=O)NCCCN2CCOCC2)c1	none
Cc1ccc(CS/C(Nc2ccccc2C)=C(\C#N)C(N)=O)c(C)c1	none
COc1cc(C(C(=O)NC2CCCCC2)N(CCN2CCOCC2)C(=O)C2COc3ccccc3O2)cc(OC)c1OC (stereo unspecified)	none
COc1ccc(C=O)cc1OS(=O)(=O)c1ccc(NC(C)=O)cc1	none (no result: Rad51 HR inh)
O=C(O)c1cccc(N/N=C/c2sc(N3CCOCC3)nc2-c2ccccc2)c1	none
